Measurements taken from PMC3772774 (Molecular cancer therapeutics, 2013).

What was measured:
c-Myc activation = c-Myc activation sensor luciferase assay in SK-ST stable cells; format: cell-based, human; details: for fold by which IC50 for sensor signal inhibition is higher than that of NTZ: SK-ST cells, PD98059 2hrs, U0126 1hr, Atorvastatin 16hrs
SK-ST xenografts = assay: SK-ST breast cancer xenograft model in nude mice; format: in vivo
phospho c-Myc [1] = assay: Western blot of endogenous phospho c-Myc in lymphoma cells; format: cell-based; details: read-out: IC50 of inhibition of phospho c-Myc level
Method in brief: (§1)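 SKBR3 (McCoy's 5a), lymphoma (RPMI plus 3.96×10-4% 2-mercaptoethanol) and osteosarcoma 1325 (DMEM) cells, all with 10% FBS, at 37°C, 5% CO2, were exposed to test compound as in the sensor assay. Lysates (50μg protein) were immunoblotted for phospho-c-Myc (Thr58/Ser62) and c-Myc, with β-actin as loading control, then ECL and densitometry. IC50 came from a four-parameter nonlinear fit of fold-change against log concentration; ≥3 repeats.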

c-Myc = c-Myc inhibition in different cancer cell lines; format: cell-based; details: read-out: IC50 for c-Myc inhibition, range over different cancer cell lines
Method in brief: as §1

SKBR3 cells = assay: MTS cell toxicity assay in SKBR3 cells; format: cell-based, human
phospho c-Myc [2] = assay: Western blot of endogenous phospho c-Myc in osteosarcoma cells; format: cell-based; details: read-out: IC50 of inhibition of phospho c-Myc level
Method in brief: as §1

[3] = molecular target: full-length firefly luciferase (SK-FST cells) (Photinus pyralis, UniProt P08659); assay: Full-length firefly luciferase control assay in SK-FST stable cells; format: cell-based; details: 16hrs treatment
Sequence of full-length firefly luciferase (SK-FST cells) (P08659 whole entry): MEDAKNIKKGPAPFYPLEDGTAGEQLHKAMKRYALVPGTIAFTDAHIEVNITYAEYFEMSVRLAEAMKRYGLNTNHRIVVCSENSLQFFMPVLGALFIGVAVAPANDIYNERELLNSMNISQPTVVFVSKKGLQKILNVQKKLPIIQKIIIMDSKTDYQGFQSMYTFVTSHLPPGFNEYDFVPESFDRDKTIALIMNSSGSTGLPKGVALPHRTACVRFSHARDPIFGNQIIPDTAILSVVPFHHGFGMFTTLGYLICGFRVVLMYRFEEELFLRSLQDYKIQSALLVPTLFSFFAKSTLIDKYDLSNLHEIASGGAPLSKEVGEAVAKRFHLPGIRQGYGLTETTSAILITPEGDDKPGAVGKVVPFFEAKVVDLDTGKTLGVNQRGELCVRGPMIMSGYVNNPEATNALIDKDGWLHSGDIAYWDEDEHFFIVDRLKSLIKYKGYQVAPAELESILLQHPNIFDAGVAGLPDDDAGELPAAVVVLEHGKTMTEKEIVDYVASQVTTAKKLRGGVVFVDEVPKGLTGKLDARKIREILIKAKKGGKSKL
Method in brief: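 SKBR3 cells stably expressing full-length firefly luciferase on a single vector, selected with 3μg/ml puromycin, grown in McCoy's 5a with 10% FBS at 37°C, 5% CO2. Test compound was applied for 16hrs. D-Luciferin (45μg/ml in PBS, pH 7.0) was added to the medium and IVIS images were taken at 2-min intervals until peak. Photon output was normalized to total lysate protein; ≥3 repeats.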

SK-FST xenografts = assay: SK-FST breast cancer xenograft model in nude mice; format: in vivo; details: 200mg/kg gavage twice a day, about 18 days after implantation

For CC(C)c1c(C(=O)Nc2ccccc2)c(-c2ccccc2)c(-c2ccc(F)cc2)n1CC[C@@H](O)C[C@@H](O)CC(=O)O [Atorvastatin], the “fold by which IC50 for sensor signal inhibition is higher than that of NTZ” value (c-Myc activation) was “about 50 fold”.
In the case of CC(=O)Oc1ccccc1C(=O)Nc1ncc([N+](=O)[O-])s1 [NTZ, nitazoxanide], the “common side effects (diarrhea, vomiting, skin rash)” value (SK-ST xenografts; 200mg/kg gavage twice a day for 27 days) is reported as “didn’t observe the common side effects”, the “tumor growth by gross inspection and caliper measurements” value (SK-ST xenografts; 200mg/kg gavage twice a day, 27 days after implantation, P=0.00007 vs CMC) is reported as “drastic inhibition of tumor growth” and the “bioluminescent signal from SK-ST xenografts (c-Myc activation)” value (SK-ST xenografts; 200mg/kg gavage twice a day, vs CMC group) is reported as “greatly inhibited”. For the same compound, the “caspase-3 staining, average positive cells in each sample” value (SK-ST xenografts; tumor samples, 200mg/kg gavage twice a day, CMC group 5±2, P<0.03) was 23±8 positive cells, the “endogenous phospho and c-Myc protein levels in tumor samples” value (SK-ST xenografts; western blot, NTZ vs CMC group) was “greatly reduced” and the IC50 (phospho c-Myc [1]) was 0.44 µM. The IC50 (c-Myc) was 0.01 to 0.5 µM, the “half-maximal lethal dose (LD50)” value (SKBR3 cells) was “about 1 μM” and the IC50 (phospho c-Myc [2]) was 0.012 µM. The “change of FL signal in SK-FST cells (direct effect on luciferase activity)” value [3] was “no significant changes”, the “bioluminescent signal of SK-FST xenografts” value (SK-FST xenografts) was “sustained decrease of the signal” and the IC50 (c-Myc activation; Homo sapiens, 16 h, read-out: IC50 for the sensor signal inhibition) was roughly 0.1 µM.
In the case of COc1cccc(-c2cc(=O)c3ccccc3o2)c1N [PD98059], the “fold by which IC50 for sensor signal inhibition is higher than that of NTZ” value (c-Myc activation) is reported as “about 2000 fold”.
With N#CC(=C(/N)Sc1ccccc1N)/C(C#N)=C(/N)Sc1ccccc1N [U0126] the “fold by which IC50 for sensor signal inhibition is higher than that of NTZ” value (c-Myc activation) was roughly 500 fold.
